Calls of active or inactive are those of the source. No cut-off for these calls is given here.

Data set [1] deals with MCF7. Put plainly: Cytotoxicity against doxorubicin-sensitive human MCF7 cells. The data set is classed as functional, cell-based.
In data set [2] the test system is HCT-116. The data set can be described thus: Cytotoxicity against human HCT116 cells. In kind it is functional, cell-based.
In another data set the test system is KB. Put plainly: Cytotoxicity against human KB cells. In kind it is functional, cell-based.
The test system of data set [3] is MCF7. The data set can be described thus: Cytotoxicity against doxorubicin-resistant human MCF7 cells. In kind it is functional, cell-based. Summed up:
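Doxorubicin-resistant MCF-7 line derived by prolonged doxorubicin treatment of MCF-7 cells; cytotoxicity assay run per a previously published procedure.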

Data set [4] deals with HCT-116. Put plainly: Cell cycle arrest in human HCT116 cells assessed as accumulation at S phase at 10 nM after 48 hrs by flow cytometry. The data set is classed as functional. On the technique in general: A flow cytometer gives signals particle by particle.
For the next data set, the system named is P388. Put plainly: Antitumor activity against mouse P388 cells implanted in CDF1 mouse assessed as reduction in body weight at 2.5 mg/kg, ip administered 1 day following implantation. In kind it is functional, organism-based. The arrangement: dose 2.5 mg/kg. Put shortly:
(§1)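 10^6 P388 (or P388/F 11782) murine leukemia cells implanted i.v. into CDF1 mice on day zero; single i.p. dose (2.5 or 5 mg/kg) given the day after implantation. Mice weighed twice weekly during treatment, weekly thereafter. Antitumor activity judged by increase in lifespan: ILS (%) = T/C − 100, T/C = median survival treated/control × 100.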

The subject of data set [5] is HCT-116. The data set can be described thus: Cell cycle arrest in human HCT116 cells assessed as accumulation at G2/M phase at 10 nM after 48 hrs by flow cytometry. In kind it is functional.
In data set [6] the test system is HCT-116. The data set can be described thus: Cell cycle arrest in human HCT116 cells assessed as accumulation at G0/G1 phase at 10 nM after 48 hrs by flow cytometry. The data set is classed as functional.
The test system of data set [7] is MCF7. The data set can be described thus: Cell cycle arrest in human MCF7 cells assessed as accumulation at G0/G1 phase at 10 nM after 48 hrs. The data set is classed as functional, cell-based.
A further data set deals with Mus musculus. The data set can be described thus: Toxicity in mouse P388 cells implanted in CDF1 mouse assessed as induction of death at 5 mg/kg, ip administered 1 day following implantation. In kind it is organism-based. The arrangement: dose 5 mg/kg, route intraperitoneal. To be noted: in vivo, 24 h. Summed up: as §1

On to `COc1cc2c(O[C@H]3O[C@@H](C)[C@@H](OC(C)=O)[C@@H](OC(C)=O)[C@@H]3OC(C)=O)c3c(c(-c4ccc5c(c4)OCO5)c2cc1OC)C(=O)OC3`, for which the figures for the 50% inhibitory concentration (IC50) with MCF7 [1], in the data set with HCT-116 [2] and in the data set on KB were 45 nM, 35 nM and 20 nM, respectively.
With `COc1cc2c(O[C@@H]3O[C@H](CO[C@@H]4OC[C@H](OC(C)=O)[C@H](OC(C)=O)[C@H]4OC(C)=O)[C@H](OC(C)=O)[C@H](OC(C)=O)[C@H]3OC(C)=O)c3c(c(-c4ccc5c(c4)OCO5)c2cc1OC)C(=O)OC3`, the IC50 (commonly the concentration that gives 50% inhibition) in the data set on MCF7 [1] was found to be 80 nM; with HCT-116 [2] it was 260 nM; in the data set on MCF7 [3] it was 8000 nM; in the data set on KB, 180 nM.
With `COc1cc2c(O[C@@H]3O[C@H](C)[C@@H](OC(C)=O)[C@H](OC(C)=O)[C@H]3OC(C)=O)c3c(c(-c4ccc5c(c4)OCO5)c2cc1OC)C(=O)OC3`, the 50% inhibitory concentration (IC50) with MCF7 [1] came out at 2 nM; in the data set with HCT-116 [2], 16 nM; with MCF7 [3], 65 nM; in the data set with KB it was 14 nM.
For `COc1cc2c(O[C@@H]3O[C@H](CO[C@@H]4OC[C@H](O)[C@H](O)[C@H]4O)[C@H](OC(C)=O)[C@H](OC(C)=O)[C@H]3O)c3c(c(-c4ccc5c(c4)OCO5)c2cc1OC)C(=O)OC3` [4'-O-ACETYLMANANTHOSIDE B] the same measures were 260 nM, 1200 nM, 2200 nM and 500 nM.
In the case of `COc1cc2c(O[C@H]3O[C@@H](C)[C@@H](OC(C)=O)[C@@H](O)[C@@H]3O)c3c(c(-c4ccc5c(c4)OCO5)c2cc1OC)C(=O)OC3` [4'-O-ACETYLPATENTIFLORIN B], the IC50 in the data set on MCF7 [1] came to 12 nM; in the data set on HCT-116 [2], 30 nM; with MCF7 [3], 100 nM; in the data set with KB it was 24 nM.
Take `CC(=O)O[C@@]12CO[C@@H]1C[C@H](O)[C@@]1(C)C(=O)[C@H](O)C3=C(C)[C@@H](OC(=O)[C@H](O)[C@@H](NC(=O)OC(C)(C)C)c4ccccc4)C[C@@](O)([C@@H](OC(=O)c4ccccc4)[C@H]21)C3(C)C` [DOCETAXEL]: the IC50 worked out at 20 nM in the data set on MCF7 [1], 4 nM with HCT-116 [2] and 2 nM in the data set on KB.
For the compound `COc1cc(OC)c2c(-c3ccc4c(c3)OCO4)c3c(c(OC)c2c1O)COC3=O` [JUSTICINOL], the results for the IC50 in the data set on MCF7 [1] and in the data set on KB were 360 nM and 300 nM, respectively.
With `O=C(CC(CO)C(=O)c1ccc2c(c1)OCO2)c1ccc2c(c1)OCO2` (stereo not drawn) [JUSTIFLORINOL], in the data set with KB, the IC50 is more than 10000 nM.
`COc1cc2c(O[C@@H]3O[C@H](C)[C@@H](O)[C@H](O)[C@H]3O)c3c(c(-c4ccc5c(c4)OCO5)c2cc1OC)C(=O)OC3` [PATENTIFLORIN A]: the IC50 with MCF7 [1] worked out at 3 nM; in the data set on HCT-116 [2] it was 12 nM; with MCF7 [3], 40 nM; in the data set on KB, 4 nM. For the same compound, the Activity in the data set with HCT-116 [4] is 43.4%; in the data set with HCT-116 [5], 13.5%; in the data set on HCT-116 [6] it was 41.9%; with Mus musculus it was “Toxic”. In addition, the result in the data set on P388 was inactive. Besides, the outcome in the data set on MCF7 [7] was Active.
As to `COc1cc2c(O[C@H]3O[C@@H](C)[C@@H](O)[C@@H](O)[C@@H]3O)c3c(c(-c4ccc5c(c4)OCO5)c2cc1OC)C(=O)OC3` [PATENTIFLORIN B], the IC50 with MCF7 [1] turned out to be 300 nM; in the data set on HCT-116 [2], 250 nM; with KB it was 6 nM.

The values are drawn from ChEMBL document CHEMBL1158763, “Cytotoxic arylnaphthalene lignans from a Vietnamese acanthaceae, Justicia patentiflora” (J Nat Prod, 2005).
